# KCNQ1 inh: blocks the human KCNQ1 potassium channel | 310,000 tested, 1.3% active | B-score at 10 µM | AID 2642 | CHO-K1 KCNQ1, FluxOR thallium flux fluorescence; hits give high values | P51787;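 active means compounds whose thallium flux B-score, printed positive for inhibition, exceeds three library SD while starting fluorescence stays within three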;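 further: channel opened by potassium depolarization with thallium stimulus after 20 min compound exposure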
# KCNK9 block: inhibitors of human KCNK9 two-pore domain potassium channel; 310,000 tested, 1.2% active; HEK293 KCNK9, FluxOR thallium flux fluorescence; hits give low values; Q9NPC2; AID 488922; B-score at 10 µM;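 active means ratio B-score over 3 SD below the library mean, with starting fluorescence within 5 SD of its mean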;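 further: negative B-score means less thallium flux so channel inhibition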
# KCNK3 inh: human KCNK3 channel inhibition, primary screen | O14649 | CHO-KCNK3 thallium flux, FluxOR fluorescence; hits give low values | B-score at 10 µM | 340,000 tested, 0.84% active | AID 602410;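 active means B-score under library mean minus 4 SD, starting fluorescence ratio at most library mean plus 5 SD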;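 further: more negative B-score means stronger inhibition of thallium flux through KCNK3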
# KCNQ1 act: potentiates or activates the human KCNQ1 potassium channel; P51787; CHO-K1 KCNQ1, thallium flux FluxOR fluorescence; hits give high values; B-score at 10 µM; 310,000 tested, 0.35% active; AID 2648;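 active means fluorescence ratio B-score, a plate-corrected score, at least three library SD, with initial intensity B-score within 5 SD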
#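 Assay system: CHO-K1 cells stably expressing KCNQ1; Medium: assay buffer with matched DMSO; Also added: K+/Tl+ depolarizing stimulus; Dosing: single dose; Timing: dye 90 min, compound 20 min, room temperature; Measured by: kinetic FluxOR thallium fluorescence, 10-s 1-Hz baseline, 110-s post-stimulus read; Read-out: peak-minus-minimum fluorescence over initial fluorescence, negative-control normalized, B-scored.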
# Kir21 inh: inhibitors of mouse Kir2.1 inward-rectifier potassium channel. P35561. HEK293-Kir2.1, FluxOR thallium flux fluorescence; hits give low values. B-score at 10 µM. 310,000 tested, 0.85% active. AID 1672;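 active means fluorescence ratio B-score at or below minus 3 SD of library scores, with starting-brightness B-score within 2 SD, cut at about -4.2 in these data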;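 further: channel flux triggered by added potassium and thallium sulfate stimulus; B-score of peak minus minimum fluorescence over baseline after thallium stimulus; more negative B-score means stronger Kir2.1 block with less thallium influx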
# hERG rescue: shields human hERG channel from block by proarrhythmic agents | AID 1511 | activation (rescue from dofetilide block), less the hit threshold, % at 10 µM | Q12809 | CHO-hERG, FluxOR thallium flux, dofetilide IC70 present | 310,000 tested, 0.51% active;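 active means activation above the mean of controls blocked by dofetilide plus 5 SD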;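 further: thallium influx through hERG after potassium depolarization seen as dye fluorescence rise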
# KCNQ1 inh valid: human KCNQ1 channel inhibition, validation assay; inhibition, % at 10 µM; 1,600 tested, 93% active; shares compounds with KCNQ1 inh; AID 588353; KCNQ1 cell line, FluxOR thallium flux fluorescence;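 active means primary screen active, with duplicate mean exceeding buffer control mean plus 3 SD of buffer wells, cut at about 28% in these data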;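 further: 0% = buffer control ratio and 100% = XE991 inhibitor control ratio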
# CHO KCNQ1 ctr: counter-screen for KCNQ1 inhibitors: effect in parental CHO cells | shares compounds with KCNQ1 inh | parental CHO-K1, FluxOR thallium flux fluorescence ratio; hits give low values; zero means no signal rise above baseline | fluorescence ratio (Tl flux) at 10 µM | 1,600 tested, 21% active;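 active means mean of duplicate thallium-flux fluorescence ratios in parental host cells more than 5 SD below the buffer control mean, cut at about 0.38 in these data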;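 further: ratio is peak minus minimum fluorescence divided by baseline fluorescence; actives read low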
# KCNQ1 APC inh: blocks human KCNQ1 current in automated patch clamp. shares compounds with KCNQ1 inh. AID 624120. 490 tested, 20% active. calls only at 10 µM. KCNQ1-CHO cells;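 active means KCNQ1 current drop exceeding 3 SD of negative control wells, seen in both duplicate runs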;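 further: steady state current during a 2 s step from -80 to +40 mV; negative values mean current inhibition and positive values mean potentiation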
# KCNQ2 inh: KCNQ1 inhibitor that also blocks rat KCNQ2 channel; shares compounds with KCNQ1 inh; KCNQ2 cells, FluxOR thallium flux fluorescence; inhibition, % at 10 µM; 1,600 tested, 71% active; AID 651746;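 active means mean percent inhibition of the KCNQ2 thallium signal more than 5 SD above the buffer-only control wells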;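 further: KCNQ2 expressed in CHO cells; 0% = buffer control wells and 100% = XE-991 inhibitor control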
# KCNQ1-KCNE1 inh: KCNQ1 inhibitor that also blocks human KCNQ1/KCNE1 channel; shares compounds with KCNQ1 inh; KCNQ1/KCNE1 cells, FluxOR thallium flux fluorescence; inhibition, % at 10 µM; 1,600 tested, 77% active; AID 652147;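 active means mean percent inhibition of duplicate wells above the buffer-only control mean plus 3 SD of those controls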;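 further: 0% = buffer only wells and 100% = XE-991 inhibitor control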
# Target sequence (P51787 whole entry, looked up): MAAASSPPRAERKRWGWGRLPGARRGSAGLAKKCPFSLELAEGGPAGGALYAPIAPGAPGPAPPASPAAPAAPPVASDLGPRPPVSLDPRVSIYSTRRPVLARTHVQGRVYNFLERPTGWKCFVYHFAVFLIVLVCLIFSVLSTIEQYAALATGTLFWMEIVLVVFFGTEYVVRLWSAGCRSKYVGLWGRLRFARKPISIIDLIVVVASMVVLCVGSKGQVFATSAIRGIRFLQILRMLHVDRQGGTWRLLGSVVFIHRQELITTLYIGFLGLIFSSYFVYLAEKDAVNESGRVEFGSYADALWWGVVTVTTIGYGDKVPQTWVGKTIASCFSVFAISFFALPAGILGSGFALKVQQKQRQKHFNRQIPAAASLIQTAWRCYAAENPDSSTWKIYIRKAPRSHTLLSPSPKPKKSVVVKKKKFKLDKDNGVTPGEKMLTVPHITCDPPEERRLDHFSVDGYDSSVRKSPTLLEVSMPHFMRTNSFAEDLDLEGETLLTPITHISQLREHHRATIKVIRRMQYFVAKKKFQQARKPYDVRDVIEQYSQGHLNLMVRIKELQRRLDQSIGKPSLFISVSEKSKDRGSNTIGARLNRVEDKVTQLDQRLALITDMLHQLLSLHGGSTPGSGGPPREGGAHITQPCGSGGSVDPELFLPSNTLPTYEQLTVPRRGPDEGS
# KCNK9 inh conf: confirmation of human KCNK9 potassium channel inhibitors. shares compounds with KCNK9 block. HEK293 KCNK9 cells, FluxOR thallium flux fluorescence. inhibition, % at 10 µM. 4,900 tested, 43% active;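 active means thallium signal inhibited by more than 5 SD of the compound-free buffer control wells, on both duplicate plates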;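 further: 0% = assay buffer control wells without compound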
# Kir21 sel: selectivity of KCNK9 modulators against mouse Kir2.1. shares compounds with KCNK9 block. Kir2.1 cells, FluxOR thallium flux fluorescence. inhibition, % at 10 µM. 4,900 tested, 4% active;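 active means thallium signal drop more than 5 SD beyond the mean of the no-compound control wells, seen in both duplicate plates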;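 further: signal is fluorescence rise after thallium addition divided by baseline fluorescence; plate controls were assay buffer only for no effect and full block by chlorpromazine control for full effect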
# KCNK9 uninduced: second counter-screen for KCNK9 modulators: effect in non-induced cells; 4,900 tested, 40% active; non-induced KCNK9-HEK293, FluxOR thallium flux; inhibition, % at 10 µM; shares compounds with KCNK9 block; AID 492997;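 active means thallium signal drop beyond 5 SD of the untreated control mean, on both duplicate plates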;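 further: plate controls were buffer only IC0 wells for no effect and SID17386958 at its maximal inhibitory level for full effect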
# KCNK3 confirm: human KCNK3 channel inhibition, confirmation assay; shares compounds with KCNK3 inh; CHO-KCNK3 thallium flux, FluxOR fluorescence; 0% buffer, 100% carvedilol maximal block; AID 651638; ratio percent of control, % at 10 µM; 2,400 tested, 99% active;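 active means ratio percent of control, averaged over triplicates, above buffer control mean plus 5 SD, cut at about 64% in these data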;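 further: ratio is the fluorescence rise from min to max over baseline after thallium stimulus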
# KCNK3 uninduced: activity in cells without induced KCNK3 expression; 2,400 tested, 40% active; thallium flux ratio (lower = more inhibition) at 10 µM; non-induced KCNK3 parental cells, FluxOR thallium flux; hits give low values; AID 651747; shares compounds with KCNK3 inh;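 active means thallium flux ratio, averaged over three wells, more than 5 SD below the buffer control mean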;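 further: host cells are CHO cells without KCNK3 induction; ratio is peak minus trough fluorescence over baseline then normalized to buffer controls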
# * marks the source's active call; other numbers are inactive results; i = inactive; / = no result shown; + = active, no number. The list is not random: actives were taken first. Their share in the collection is about 3.8%.
SMILES,KCNQ1 inh,KCNK9 block,KCNK3 inh,KCNQ1 act,Kir21 inh,hERG rescue,KCNQ1 inh valid,CHO KCNQ1 ctr,KCNQ2 inh,KCNQ1-KCNE1 inh,KCNK9 inh conf,Kir21 sel,KCNK9 uninduced,KCNK3 confirm,KCNK3 uninduced,others
CC(=O)Nc1ccc(Nc2cc(C(C)C)nc3c(-c4ccccc4)c(C)nn23)cc1,7*,i,-12*,i,1.8,-13,118*,0.38*,77%*,134%*,/,/,/,123*,i,
COc1ccc(N2CCN(c3ncnc4scc(-c5ccc(F)cc5)c34)CC2)cc1,8*,i,-11*,i,0.28,-11,95*,0.36*,74%*,104%*,/,/,/,110*,i,
Oc1c(Br)cc(Cl)cc1C=Nc1ccc(N2CCOCC2)cc1,i,i,i,i,-0.47,-2,/,/,/,/,/,/,/,/,/,
O=C(OCc1ccccn1)c1ccc(COc2ccc3ccccc3c2)o1,8*,-7*,-10*,i,0.05,-31,148*,0.35*,121%*,+,/,/,/,122*,0.15*,
O=C(c1ccccc1F)N1CCOCC1,i,i,i,i,-0.87,-6,/,/,/,/,/,/,/,/,/,
COc1ccccc1N1CCN(C(=O)c2oc3cc(C)cc(C)c3c2C)CC1,i,i,i,i,1.7,-13,/,/,/,/,i,i,i,/,/,
O=C(Cc1ccccc1)NC(=S)Nc1ccc2oc(-c3ccccc3)nc2c1,i,i,/,i,-1.1,-2,/,/,/,/,/,/,/,/,/,
COc1ccc(CCN(C)CC(O)COC(c2ccc(F)cc2)c2ccc(F)cc2)cc1OC (stereo not drawn),i,i,i,i,-3.5,-17,/,/,/,/,/,/,/,/,/,
COc1cc(C)ccc1NC(=O)Cc1csc(NC(=O)Nc2ccccc2OC)n1,17*,-8.8*,-13*,i,-0.78,-22,115*,0.49,121%*,172%*,28%*,i,24%*,133*,i,KCNQ1 APC inh=i
CCN(c1ccccc1)c1nc(C#N)nc(N(CC)c2ccccc2)n1,7*,i,-11*,i,-2.1,-10,106*,0.37*,112%*,80%*,i,i,i,102*,i,
COc1ccc(N2CCN(c3ncnc4scc(-c5ccccc5)c34)CC2)cc1,6*,-12*,-11*,i,-0.01,-9,93*,0.38,106%*,108%*,28%*,i,i,117*,i,KCNQ1 APC inh=i

# Assay outcomes from PubChem.
